ABCB6 inh MLPCN = ABCB6 transporter inhibitors, primary screen, K562-ABCB6 cells, flow cytometry, MLPCN library | ATP-binding cassette sub-family B member 6 (Homo sapiens), Q9NP58 | K562-ABCB6 porphyrin accumulation, 1 h; active compounds read low | fluorescence ratio to DMSO, % at 10 µM | 360,000 tested, 0.19% active | AID 602162, 2011;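 active means fluorescence ratio to DMSO below 75%, the collection mean minus 3 SD; inconclusive means too few cells collected in the well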;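 further: signal is porphyrin accumulated inside mitochondria; 100% equals median channel fluorescence of DMSO control wells; lower ratio means ABCB6 inhibition with less porphyrin fluorescence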
NRP1-CendR mod = modulators of CendR peptide binding to NRP-1, primary screen, biochemical, fluorescence polarization, uHTS. FAM-RPARPAR peptide binding to NRP-1. Neuropilin-1 (Homo sapiens), O14786. inhibition, % at 25 µM. 360,000 tested, 0.85% active;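 active means inhibition or corrected inhibition above about 18%, plus a signal ratio from 0.5 to 1.5, limit read from the data, passing the limit was not always enough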
Arrestin-AP2 inh = inhibitors of beta-arrestin/AP2 binding, primary screen, biochemical, GPCR trafficking, flow cytometry; FITC-arrestin peptide / GST-AP2 beads; AP2 beta2 appendage carries R879A mutation; 340,000 tested, 0.31% active; beta-arrestin 1 C-terminal peptide binding to AP2 beta2-adaptin appendage (human); inhibition, % at 10 µM;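 active means inhibition above a set limit, near 3 SD of compounds lacking own fluorescence, cut at about 54% in these data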;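 further: plate controls were DMSO wells for no effect and 5 µM unlabelled arrestin peptide for full effect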
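System: GST-AP2 R879A glutathione beads | Also added: FITC-arrestin peptide, 50 nM | Times: 12 min plus 1 h, RT | Signal: Bead flow cytometry, FITC channel | Buffer or medium: PBS with 0.05% Tween 20 and 0.1% BSA | Read-out basis: Percent drop in bead-associated FITC signal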
Exocytosis inh = LAMP-1 surface exposure blockers, TALL-104 cells – cell-based, flow cytometry, MLPCN library, primary screen; TALL-104 LAMP-1 surface exposure; cells stimulated with thapsigargin and PMA; inhibition, % at 10 µM; 360,000 tested, 0.66% active; AID 651702, 2012;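 active means inhibition above about 55%, limit read from the data; inconclusive means no clear call, values can overlap the other calls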
Myeloid diff MLP = induction of myeloid progenitor differentiation, primary screen, cell-based, flow cytometry, MLPCN library; ER-HoxA9 myeloid progenitors, lysozyme-GFP differentiation; calls only at 10 µM; 360,000 tested, 1% active; AID 624256, 2012;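 active means normalized GFP-positive differentiation at or above the plate's own cutoff, the solvent-only control mean plus 3 SD; inconclusive means no clear call, values can overlap the other calls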;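 further: cells exposed to compound for four days before flow analysis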
ATG4B inhibitor = ATG4B protease inhibitors, primary screen, biochemical, fluorescence, uHTS; inhibition, % at 8.33 µM; ATG4B cleavage of LC3-PLA2, NBD-HPC fluorescence, 1 h; AID 504462, 2011; 340,000 tested, 0.51% active; Cysteine protease ATG4B (Homo sapiens), Q9Y4P1; in the data active means inhibition above about 40%
Target sequence (Q9Y4P1 whole entry, looked up): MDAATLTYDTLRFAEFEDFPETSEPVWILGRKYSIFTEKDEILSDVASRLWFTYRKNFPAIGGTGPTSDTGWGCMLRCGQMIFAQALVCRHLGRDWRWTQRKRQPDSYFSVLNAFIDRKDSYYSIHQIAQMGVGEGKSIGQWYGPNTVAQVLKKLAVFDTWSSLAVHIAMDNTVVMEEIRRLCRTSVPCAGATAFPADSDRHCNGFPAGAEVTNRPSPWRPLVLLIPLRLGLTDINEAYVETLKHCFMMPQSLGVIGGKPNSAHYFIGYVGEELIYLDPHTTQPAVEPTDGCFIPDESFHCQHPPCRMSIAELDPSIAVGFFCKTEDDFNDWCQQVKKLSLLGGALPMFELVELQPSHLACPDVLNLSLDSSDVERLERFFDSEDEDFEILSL
Exocytosis CP01 = inhibitors of lytic granule exocytosis, confirmation, TALL-104 cells, flow cytometry, Cherry Pick01; 1,500 tested, 11% active; shares compounds with Exocytosis inh; LAMP-1 externalization; stimulated with PMA plus thapsigargin; inhibition, % at 10 µM; AID 651954, 2012; in the data active means inhibition above about 60%;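 further: 0% = stimulated vehicle wells and 100% = unstimulated wells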
* marks the source's active call; other numbers are inactive results; i = inactive; ? = inconclusive; / = no result shown; + = active, no number. An excerpt weighted towards active compounds, which were near 3.3% of everything screened.

SMILES | ABCB6 inh MLPCN | NRP1-CendR mod | Arrestin-AP2 inh | Exocytosis inh | Myeloid diff MLP | ATG4B inhibitor | Exocytosis CP01
CCOc1ccc(S(=O)(=O)n2cc(-c3ccccc3)c(N)n2)cc1 | 91.0 | 8.7 | -6.0 | 66.9* | i | 3.8 | -7.5
CCCN(c1ccccc1F)S(=O)(=O)c1cc(-c2cc(C)no2)ccc1OC | 93.0 | 7.9 | 29.3 | 89.4* | i | -6.4 | -3.8
Cc1nc(SCc2nc3ccc([N+](=O)[O-])cc3[nH]2)c2oc3ccccc3c2n1 | 83.0 | 1.0 | -4.6 | 93.3* | i | -16.6 | -13.7
COc1ccc(CCNC(=O)C2CC3Cn4c(nc5cc(Cl)c(Cl)cc54)C3N2C)cc1 (centres undefined) | 104.0 | -5.7 | 9.1 | 83.3* | i | -8.8 | -12.9
Cc1ccc(NC(=O)CSc2nnc(-c3ccoc3C)n2CCCN(C)C)cc1Cl | 99.0 | 12.3 | 11.5 | 62.6* | i | -6.8 | -4.8
N#CC1(Nc2cccc(Cl)c2)CCCC1 | 94.0 | 13.3 | 0.8 | -3.1 | i | -1.4 | /
O=C(Cc1n[nH]c(=O)[nH]c1=O)N/N=C/CCc1ccccc1 | 91.0 | -10.6 | -3.1 | 0.3 | i | -7.9 | /
CC1CCN(Cc2c(C(=O)N/N=C/c3cc(Br)ccc3O)nnn2-c2nonc2N)CC1 | 98.0 | -8.2 | 14.4 | 1.7 | i | -0.2 | /
CCOC(=O)C1(CCOc2ccccc2)CCN(Cc2ccc(OC)c(COC)c2)CC1 | 95.0 | 2.2 | -7.7 | 73.6* | i | 3.8 | -9.2
Cc1ccc(-c2nc3c(c(=O)[nH]c(=O)n3Cc3ccccc3)n2Cc2ccccc2)o1 | 104.0 | -11.8 | -16.4 | 12.8 | i | -5.2 | /
Cc1ccc(C)n1-c1nn(S(=O)(=O)c2ccccc2)c2cccc(F)c12 | 99.0 | -0.9 | 26.9 | 56.2* | i | 2.5 | -11.6
COc1ccccc1CCNC(=O)Cn1ccc2cc(S(=O)(=O)N3CCC(C)CC3)ccc21 | 98.0 | 0.2 | -2.2 | 59.9* | + | -0.9 | -13.1
Cc1ccc(S(=O)(=O)N2CCC(=O)N(C(COCc3ccccc3)Cc3ccccc3)CC2)cc1 (centres undefined) | 90.0 | -13.1 | 22.0 | 89.8* | i | 7.9 | -2.4
CC1(C)Cc2cccc(OCC(=O)Nc3cc(S(C)(=O)=O)ccc3Cl)c2O1 | 97.0 | -9.8 | -0.2 | -0.1 | i | 0.3 | /
Cc1ccc(C(O)c2ccncc2)cc1 (centres undefined) | 107.0 | -8.4 | -10.6 | -1.4 | i | 1.0 | /
CN(C)CCC(=O)c1ccc2c(c1)OCO2 | 104.0 | -7.6 | -2.5 | 102.3* | i | -7.0 | 102.5*
O=C(Nc1ccccc1C(=O)Nc1ccccc1C(=O)O)c1ccccc1 | 99.0 | -4.2 | 1.1 | 2.7 | i | 23.7 | /
Oc1cc(OCc2ccccc2)ccc1-c1[nH]ncc1-c1ccccc1 | 102.0 | 9.1 | 7.7 | 100.1* | i | 16.3 | 16.1
COC(=O)c1ccc(Nc2c([N+](=O)[O-])ccc3nonc23)cc1 | 116.0 | -42.8 | -6.6 | 2.6 | i | 0.1 | /
CCCCCCN1C[C@H](n2cc(-c3ccc(F)cc3)nn2)[C@@H](O)C[C@@H]1c1ccc(Cl)cc1 | 96.0 | -7.2 | / | 58.5* | i | / | 35.0
CN[C@H]1C[C@H]2c3cc(N4CCN(C)CC4)ccc3CCN2C(=O)[C@H]1[C@H](C)O | 105.0 | -7.0 | / | -4.2 | i | / | /
CC(C)(C)OC(=O)NCCc1nnc(SCc2ccccc2)o1 | 93.0 | 1.4 | 14.4 | -3.2 | i | 8.9 | /
CN(C)CCCC(=O)c1ccc2c(c1)OCO2 | 104.0 | 7.4 | 6.5 | 1.1 | i | 0.1 | /
Cc1ccc2nc(-c3ccc(NC(=O)Cc4cccs4)cc3)[nH]c2c1 | 102.0 | 5.6 | 21.2 | 68.0* | i | 0.8 | -12.4
COc1ccc(NC(=O)c2c(C)nn(Cc3ccccc3)c2C)cc1S(=O)(=O)N(C)C | 97.0 | 10.5 | 24.6 | 70.6* | i | -6.0 | -3.8
SMILES | ABCB6 inh MLPCN | NRP1-CendR mod | Arrestin-AP2 inh | Exocytosis inh | Myeloid diff MLP | ATG4B inhibitor | Exocytosis CP01
O=C(CCN1CCN(c2ccc([N+](=O)[O-])cc2)CC1)c1ccc(Cl)cc1 | 95.0 | 2.3 | 3.6 | 84.1* | i | 2.9 | -7.6
Cc1ccc2c3c(cccc13)-c1ccccc1C2=O | 98.0 | 12.1 | 17.0 | 97.2* | i | 12.0 | 77.3*
Cc1cc(C)c(C)c(S(=O)(=O)Nc2cccc(-n3cnnn3)c2)c1C | 99.0 | -11.9 | 2.6 | 59.9* | i | -19.1 | -14.1
NC(=S)N=Nc1c(O)[nH]c2ccc(F)cc12 | 102.0 | 12.9 | 6.0 | 0.2 | i | 7.1 | /
O=S(=O)(NCc1ccccn1)C(F)(F)F | 101.0 | 3.8 | 31.2 | 2.8 | i | -4.6 | /
CCOC(=O)C1=CN(C(C)C)CCC1=O | 103.0 | -9.2 | 45.1 | -1.7 | i | 3.7 | /
CC#CCN1c2ccccc2[C@]23C[C@@H](C(=O)OC)N(C(=O)C4CCC4)C2=NC(C(=O)OC)=C(C(=O)OC)[C@H]13 | 105.0 | 8.1 | 4.9 | 4.5 | i | -8.8 | /
O=C(COc1ccccc1/C=C1\SC(=S)NC1=O)Nc1ccc(F)cc1 | 97.0 | -22.5 | 5.9 | -5.4 | i | -0.6 | /
Brc1ccccc1OCCNCc1ccccc1 | 99.0 | 8.6 | 14.8 | -0.6 | i | -1.9 | /
CCOC(=O)c1cnc(-n2nc(C)cc2C)nc1NC1CCCC1 | 99.0 | -15.3 | -19.3 | 40.1 | i | 5.2 | /
O=C(OCC(=O)N1CCCc2ccccc21)c1ccccc1NCCO | 97.0 | 3.4 | 0.9 | -6.6 | / | 2.9 | /
CC[C@]12c3[nH]c4ccccc4c3CCN1C(=O)C(CC(=O)NCCc1ccccn1)C[C@@H]2C(=O)N1CCN(C(=O)C2CC2)CC1 (some centres undefined) | 101.0 | 5.0 | 37.8 | 1.7 | i | -4.5 | /
COc1cc(C2C(C(=O)c3ccc(C)o3)=C(O)C(=O)N2c2cc(C)on2)ccc1OCc1ccccc1 (centres undefined) | 88.0 | -6.2 | 18.7 | 10.9 | ? | 0.0 | /
COc1ccc(C(=O)C2CCCN(Cc3cccn3-c3ccc(Cl)cn3)C2)c(OC)c1 (centres undefined) | 98.0 | 1.4 | -8.0 | 68.5* | i | -4.9 | -1.2
Cc1nc(CS(=O)c2ccc(Cl)cc2)cc(NCc2ccc(Cl)cc2Cl)n1 (centres undefined) | 96.0 | 6.7 | -4.5 | -1.9 | i | 19.9 | /
O=c1c2cc(F)ccc2sn1-c1ccccc1Cl | 101.0 | 4.9 | / | 63.5* | i | / | 103.2*

Screens as filed in PubChem BioAssay.
